Test results taken from ChEMBL document CHEMBL1156768, “The structure-activity relationship of the antimalarial ozonide arterolane (OZ277)” (J Med Chem, 2010).
≈ marks a conversion by molar mass, not a printed value.

Tests used:
Plasmodium berghei [1] = assay: Antiplasmodial activity against Plasmodium berghei infected in NMRI mice (Mus musculus) assessed as reduction of parasitaemia level at 10 mg/kg, perorally administered 1 day after post-infection measured after 3 days post-infection; format: functional; parameters: scale not given: the % may be the effect or the level left; details: route oral
Summary of the method: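 Groups of five NMRI mice infected with P. berghei received a single oral dose on day 1 postinfection. Read-out was percent reduction in parasitemia on day 3 postinfection. Individual measurements differed by less than 10%.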

Plasmodium falciparum [2] = assay: Antimalarial activity against chloroquine-sensitive Plasmodium falciparum NF54 infected in human A+ erythrocytes assessed as [3H]hypoxanthine incorporation by semi-automated micro dilution assay; format: functional, organism-based
Plasmodium falciparum [3] = assay: Antimalarial activity against chloroquine-resistant Plasmodium falciparum K1 infected in human A+ erythrocytes assessed as [3H]hypoxanthine incorporation by semiautomated micro dilution assay; format: functional, organism-based
[4] = Oral bioavailability in Sprague-Dawley rat; format: ADME, organism-based; details: in vivo
Summary of the method: (§1)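 Rats received an IV infusion over 5-10 min through a jugular cannula at 2.5-3.5 mg/kg, in DMSO/aqueous buffer or propylene glycol/ethanol/water. Oral gavage used aqueous suspensions in HPMC or CMC with 0.4% Tween 80 and 0.5% benzyl alcohol. Carotid blood was sampled, and plasma was acetonitrile-precipitated and measured by LC/MS against plasma calibration standards. Values are averages of 2-3 determinations.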

[5] = Plasma clearance in Sprague-Dawley rat at 2.5 to 3.5 mg/kg, iv; format: ADME, organism-based; parameters: dose 2.5-3.5 mg/kg, route intravenous; summary of the method: as §1
[6] = Half life in Sprague-Dawley rat at 2.5 to 3.5 mg/kg, iv; format: ADME, organism-based; parameters: dose 2.5-3.5 mg/kg, route intravenous; details: in vivo; summary of the method: as §1
[7] = Volume of distribution in Sprague-Dawley rat at 2.5 to 3.5 mg/kg, iv; format: ADME, organism-based; parameters: dose 2.5-3.5 mg/kg, route intravenous; details: in vivo; summary of the method: as §1
Plasmodium berghei [8] = assay: Antiplasmodial activity against Plasmodium berghei infected in NMRI mice (Mus musculus) assessed as mice (Mus musculus) survival days at 3 mg/kg, perorally daily once for 3 consecutive days measured after 4 days post-infection; format: functional; details: route oral
Summary of the method: (§2)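 P. berghei-infected NMRI mice, in groups of five, were dosed orally at 3 mg/kg on days +1, +2 and +3 postinfection. Parasitemia reduction, survival time and cure were scored.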

Plasmodium berghei [9] = assay: Antiplasmodial activity against Plasmodium berghei infected in NMRI mice (Mus musculus) assessed as reduction of parasitaemia level at 3 mg/kg, perorally daily once for 3 consecutive days measured after 4 days post-infection; format: functional; parameters: scale not given: the % may be the effect or the level left; details: route oral; summary of the method: as §2
[10] = Blood clearance in Sprague-Dawley rat at 2.5 to 3.5 mg/kg, iv; format: ADME, organism-based; parameters: dose 2.5-3.5 mg/kg, route intravenous; details: whole blood; summary of the method: as §1
Plasmodium berghei [11] = assay: Antiplasmodial activity against Plasmodium berghei infected in NMRI mice (Mus musculus) assessed as curing of parasitaemia at 3 mg/kg, perorally daily once for 3 consecutive days measured after 30 days post-infection; format: functional; details: route oral; summary of the method: as §2
Cytochrome P450 2C9 = Cytochrome P450 2C9 (Homo sapiens, UniProt P11712); assay: Inhibition of human CYP2C9 up to 50 uM; format: ADME
Rattus norvegicus [12] = assay: Lymphatic organ toxicity in Sprague-Dawley rat at 300 mg/kg, po daily once for 5 days; format: organism-based; parameters: dose 300 mg/kg, route oral; details: in vivo, 120 h
Summary of the method: (§3)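 Preliminary toxicology was run in male rats given daily oral doses for five days.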

Rattus norvegicus [13] = assay: Neurotoxicity in Sprague-Dawley rat at 300 mg/kg, po daily once for 5 days; format: toxicity, organism-based; parameters: dose 300 mg/kg, route oral; details: in vivo, 120 h; summary of the method: as §3
Rattus norvegicus [14] = assay: Liver toxicity in Sprague-Dawley rat at 300 mg/kg, po daily once for 5 days; format: organism-based; parameters: dose 300 mg/kg, route oral; details: in vivo, 120 h; summary of the method: as §3
Cytochrome P450 2D6 = Cytochrome P450 2D6 (Homo sapiens, UniProt P10635); assay: Inhibition of human CYP2D6 up to 50 uM; format: ADME
[15] = Partition coefficient, log D in octanol/buffer at pH 7.4 by chromatographic method; format: physicochemical
Rattus norvegicus [16] = assay: Renal toxicity in Sprague-Dawley rat at 300 mg/kg, po daily once for 5 days; format: organism-based; parameters: dose 300 mg/kg, route oral; details: in vivo, 120 h; summary of the method: as §3
Cytochrome P450 3A4 = Cytochrome P450 3A4 (Homo sapiens, UniProt P08684); assay: Inhibition of human CYP3A4 up to 50 uM; format: ADME
Cytochrome P450 3A4, sequence (P08684 whole entry): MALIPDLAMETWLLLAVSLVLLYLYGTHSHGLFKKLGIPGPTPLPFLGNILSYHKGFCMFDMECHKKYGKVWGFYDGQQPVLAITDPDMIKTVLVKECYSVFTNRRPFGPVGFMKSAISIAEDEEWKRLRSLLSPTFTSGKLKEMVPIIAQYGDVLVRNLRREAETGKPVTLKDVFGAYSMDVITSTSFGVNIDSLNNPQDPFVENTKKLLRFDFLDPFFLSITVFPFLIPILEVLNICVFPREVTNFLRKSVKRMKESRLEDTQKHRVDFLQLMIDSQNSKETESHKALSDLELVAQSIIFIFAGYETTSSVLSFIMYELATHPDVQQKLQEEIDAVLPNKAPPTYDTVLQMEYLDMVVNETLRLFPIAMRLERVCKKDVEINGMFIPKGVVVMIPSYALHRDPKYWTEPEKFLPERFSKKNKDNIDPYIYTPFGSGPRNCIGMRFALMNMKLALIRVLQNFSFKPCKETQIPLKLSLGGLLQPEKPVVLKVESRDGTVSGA

Cytochrome P450 2C9, sequence (P11712 whole entry): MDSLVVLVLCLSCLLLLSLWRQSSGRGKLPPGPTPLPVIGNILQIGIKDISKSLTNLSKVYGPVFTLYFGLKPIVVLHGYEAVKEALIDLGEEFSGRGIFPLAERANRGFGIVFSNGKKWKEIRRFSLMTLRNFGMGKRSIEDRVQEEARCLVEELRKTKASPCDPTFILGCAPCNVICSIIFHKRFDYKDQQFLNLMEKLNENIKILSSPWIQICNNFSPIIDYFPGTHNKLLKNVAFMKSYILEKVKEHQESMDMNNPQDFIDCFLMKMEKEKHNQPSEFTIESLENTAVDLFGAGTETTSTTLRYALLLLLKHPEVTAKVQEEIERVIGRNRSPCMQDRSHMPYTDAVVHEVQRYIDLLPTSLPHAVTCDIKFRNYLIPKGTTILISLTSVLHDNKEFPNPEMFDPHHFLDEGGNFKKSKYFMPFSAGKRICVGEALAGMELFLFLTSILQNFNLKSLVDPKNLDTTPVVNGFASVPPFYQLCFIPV
Cytochrome P450 2D6, sequence (P10635 whole entry): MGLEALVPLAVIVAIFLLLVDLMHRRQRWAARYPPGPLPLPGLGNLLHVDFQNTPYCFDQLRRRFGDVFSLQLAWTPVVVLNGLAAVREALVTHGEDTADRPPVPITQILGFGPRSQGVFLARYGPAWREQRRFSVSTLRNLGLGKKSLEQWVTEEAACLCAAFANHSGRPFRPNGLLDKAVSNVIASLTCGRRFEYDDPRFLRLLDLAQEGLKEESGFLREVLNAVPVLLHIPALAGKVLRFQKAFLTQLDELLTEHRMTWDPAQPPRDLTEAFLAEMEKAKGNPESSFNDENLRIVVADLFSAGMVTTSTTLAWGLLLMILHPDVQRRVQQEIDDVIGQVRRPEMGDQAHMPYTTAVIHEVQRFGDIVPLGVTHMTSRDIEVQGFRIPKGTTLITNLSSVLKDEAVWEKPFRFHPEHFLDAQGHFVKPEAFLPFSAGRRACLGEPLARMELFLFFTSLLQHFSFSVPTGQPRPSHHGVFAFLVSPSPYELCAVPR

With `O=C(C[C@H]1CC[C@]2(CC1)OO[C@]1(O2)C2CC3CC(C2)CC1C3)N1CCS(=O)(=O)CC1` the Activity (Plasmodium berghei [1]) was under 40%.

In the case of `CC(C)(N)CNC(=O)[C@H]1CC[C@@]2(CC1)OO[C@@]1(O2)C2CC3CC(C2)CC1C3.Cc1ccc(S(=O)(=O)O)cc1`, the Activity (Plasmodium berghei [1]) was 84%, the IC50 (Plasmodium falciparum [2]) was 0.74 ng/mL and the IC50 (Plasmodium falciparum [3]) was 1.4 ng/mL.

Work on `O=C(C[C@H]1CC[C@]2(CC1)OO[C@]1(O2)C2CC3CC(C2)CC1C3)N1CCC(O)CC1` yielded a bioavailability [4] of 5%, a clearance [5] of 37 mL/min/kg and a half-life [6] of 11 h. It also gave an Activity (Plasmodium berghei [1]) of 99.7%, an IC50 (Plasmodium falciparum [2]) of 0.76 ng/mL (≈ 1.87 nM) and a Vd [7] of 36 L/kg. The IC50 (Plasmodium falciparum [3]) was 0.49 ng/mL (≈ 1.21 nM).

For `CC(C)(N)CNC(=O)N[C@H]1CC[C@]2(CC1)OO[C@]1(O2)C2CC3CC(C2)CC1C3.Cc1ccc(S(=O)(=O)O)cc1`, the Activity (Plasmodium berghei [1]) was 63%, the IC50 (Plasmodium falciparum [2]) was 6.2 ng/mL and the IC50 (Plasmodium falciparum [3]) was 8.4 ng/mL.

Work on `CC(C)(CN)CNC(=O)C[C@H]1CC[C@]2(CC1)OO[C@]1(O2)C2CC3CC(C2)CC1C3.CS(=O)(=O)O` yielded an Activity (Plasmodium berghei [1]) of 99.9%, an IC50 (Plasmodium falciparum [2]) of 0.49 ng/mL and an IC50 (Plasmodium falciparum [3]) of 0.46 ng/mL.

Compound `O=C(O)C[C@H]1CC[C@]2(CC1)OO[C@]1(O2)C2CC3CC(C2)CC1C3` has an Activity (Plasmodium berghei [1]) of 95%, an IC50 (Plasmodium falciparum [2]) of 45 ng/mL (≈ 140 nM) and an IC50 (Plasmodium falciparum [3]) of 34 ng/mL (≈ 105 nM).

For `CCN(CC)CCCC(C)Nc1ccnc2cc(Cl)ccc12` (stereo not drawn) [CHLOROQUINE], the Survival (Plasmodium berghei [8]) was 9.4 days.

`Cc1ccc(S(=O)(=O)O)cc1.O=C(C[C@H]1CC[C@]2(CC1)OO[C@]1(O2)C2CC3CC(C2)CC1C3)N1CCNCC1` gave an Activity (Plasmodium berghei [9]) of over 99.9%, a bioavailability [4] of 37% and a clearance [5] of 168 mL/min/kg. For the same compound, the half-life [6] was 1.7 h, the Activity (Plasmodium berghei [1]) was over 99.9% and the IC50 (Plasmodium falciparum [2]) was 0.24 ng/mL. It also gave a clearance [10] of 56.3 mL/min/kg, a Vd [7] of 25 L/kg and an Activity (Plasmodium berghei [11]) of 0%. For the same compound, the IC50 (Plasmodium falciparum [3]) was 0.21 ng/mL.

For `CC(C)(N)CNC(=O)C[C@H]1CC[C@]2(CC1)OO[C@]1(O2)C2CC3CC(C2)CC1C3.Cc1ccc(S(=O)(=O)O)cc1` [ARTEROLANE], the Activity (Cytochrome P450 2C9) was “Not Active”, the Activity (Plasmodium berghei [9]) was over 99.9% and the Activity (Rattus norvegicus [12]) was “Non-toxic”. For the same compound, the bioavailability [4] was 26%, the Activity (Rattus norvegicus [13]) was “Non-toxic” and the Activity (Rattus norvegicus [14]) was “Non-toxic”. The clearance [5] was 141 mL/min/kg, the Survival (Plasmodium berghei [8]) was 11.4 days and the half-life [6] was 1.27 h. For the same compound, the Activity (Plasmodium berghei [1]) was 99.9%, the Activity (Cytochrome P450 2D6) was “Not Active” and the IC50 (Plasmodium falciparum [2]) was 0.91 ng/mL. The chromatographic logD [15] was 2.9, the clearance [10] was 62 mL/min/kg and the Vd [7] was 16 L/kg. The Activity (Rattus norvegicus [16]) was “Non-toxic”, the Activity (Plasmodium berghei [11]) was 0% and the IC50 (Plasmodium falciparum [3]) was 1 ng/mL. The Activity (Cytochrome P450 3A4) was “Not Active”.

`CC(C)(N)CNC(=O)OC[C@H]1CC[C@]2(CC1)OO[C@]1(O2)C2CC3CC(C2)CC1C3.Cc1ccc(S(=O)(=O)O)cc1` showed an Activity (Plasmodium berghei [9]) of over 99.9%, a Survival (Plasmodium berghei [8]) of 9.8 days and an Activity (Plasmodium berghei [1]) of over 99.9%. The IC50 (Plasmodium falciparum [2]) was 0.36 ng/mL, the Activity (Plasmodium berghei [11]) was 0% and the IC50 (Plasmodium falciparum [3]) was 0.22 ng/mL.

For `Cc1ccc(S(=O)(=O)O)cc1.NC1(CNC(=O)C[C@H]2CC[C@]3(CC2)OO[C@]2(O3)C3CC4CC(C3)CC2C4)CC1`, the Activity (Plasmodium berghei [1]) was 99.9%, the IC50 (Plasmodium falciparum [2]) was 0.52 ng/mL and the IC50 (Plasmodium falciparum [3]) was 0.4 ng/mL.

With `O=C(O)C1CCN(C(=O)C[C@H]2CC[C@]3(CC2)OO[C@]2(O3)C3CC4CC(C3)CC2C4)CC1` the IC50 (Plasmodium falciparum [2]) was 27 ng/mL (≈ 62.3 nM) and the IC50 (Plasmodium falciparum [3]) was 19 ng/mL (≈ 43.8 nM).

With `NC(=O)CNC(=O)C[C@H]1CC[C@]2(CC1)OO[C@]1(O2)C2CC3CC(C2)CC1C3` the Activity (Plasmodium berghei [1]) was 99.6%, the IC50 (Plasmodium falciparum [2]) was 3.6 ng/mL (≈ 9.51 nM) and the IC50 (Plasmodium falciparum [3]) was 3.9 ng/mL (≈ 10.3 nM).

Work on `Cc1ccc(S(=O)(=O)O)cc1.NCCCNC(=O)C[C@H]1CC[C@]2(CC1)OO[C@]1(O2)C2CC3CC(C2)CC1C3` yielded an Activity (Plasmodium berghei [1]) of 99.9%, an IC50 (Plasmodium falciparum [2]) of 2.3 ng/mL and an IC50 (Plasmodium falciparum [3]) of 3.5 ng/mL.

`O=C(C[C@H]1CC[C@]2(CC1)OO[C@]1(O2)C2CC3CC(C2)CC1C3)N1CCN(CCO)CC1` showed an Activity (Plasmodium berghei [1]) of 96%, an IC50 (Plasmodium falciparum [2]) of 0.9 ng/mL (≈ 2.07 nM) and an IC50 (Plasmodium falciparum [3]) of 1 ng/mL (≈ 2.3 nM).

`CC(C)(N)CNC(=O)CC[C@H]1CC[C@]2(CC1)OO[C@]1(O2)C2CC3CC(C2)CC1C3.Cc1ccc(S(=O)(=O)O)cc1` showed an Activity (Plasmodium berghei [9]) of over 99.9%, a bioavailability [4] of 32% and a clearance [5] of 134 mL/min/kg. For the same compound, the Survival (Plasmodium berghei [8]) was 24.4 days, the half-life [6] was 1 h and the Activity (Plasmodium berghei [1]) was over 99.9%. It also gave an IC50 (Plasmodium falciparum [2]) of 0.82 ng/mL, a Vd [7] of 12 L/kg and an Activity (Plasmodium berghei [11]) of 0%. It also gave an IC50 (Plasmodium falciparum [3]) of 0.55 ng/mL.

`O=C(C[C@H]1CC[C@]2(CC1)OO[C@]1(O2)C2CC3CC(C2)CC1C3)NO` gave an Activity (Plasmodium berghei [1]) of 97%, an IC50 (Plasmodium falciparum [2]) of 2 ng/mL (≈ 5.93 nM) and an IC50 (Plasmodium falciparum [3]) of 1.4 ng/mL (≈ 4.15 nM).
